Data on 1 compound can be found in ChEMBL document CHEMBL3085664, “Structure-activity relationship of imidazopyridinium analogues as antagonists of neuropeptide s receptor” (J Med Chem, 2013).

The structures appear in SMILES notation.

Data set [1] can be described thus: Metabolic stability in mouse liver microsomes assessed as compound remaining after 60 mins in absence NADPH. It counts as ADME, Microsome. The following applies: read-out: Stability. In outline:
(§1)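 Compound was incubated with mouse liver microsomes, and percent parent remaining was determined at 15, 30 and 60 min. Values are means from a single experiment run in duplicate.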
For orientation: Liver microsomes are vesicles of endoplasmic reticulum, rich in cytochrome P450 enzymes.

The nature of data set [2]: Metabolic stability in mouse liver microsomes assessed as compound remaining after 30 mins in absence NADPH. It counts as ADME, Microsome. The following applies: read-out: Stability. In outline: as §1
The nature of data set [3]: Metabolic stability in mouse liver microsomes assessed as compound remaining after 15 mins in absence NADPH. The following applies: read-out: Stability. It counts as ADME, Microsome. The gist of the method: as §1
The nature of data set [4]: Metabolic stability in mouse liver microsomes assessed as compound remaining after 60 mins in presence NADPH. It counts as ADME, Microsome. The conditions noted are these: read-out: Stability. In outline: as §1
A short description of data set [5]: Metabolic stability in mouse liver microsomes assessed as compound remaining after 30 mins in presence NADPH. It counts as ADME, Microsome. The following applies: read-out: Stability. The gist of the method:
as §1

Data set [6] can be described thus: Metabolic stability in mouse liver microsomes assessed as compound remaining after 15 mins in presence NADPH. Format: ADME, Microsome. The conditions noted are these: read-out: Stability. In outline:
as §1

Data set [7] has as its target T1, Neuropeptide S receptor (Homo sapiens, UniProt Q6W5P4).
T1 sequence (Q6W5P4 whole entry): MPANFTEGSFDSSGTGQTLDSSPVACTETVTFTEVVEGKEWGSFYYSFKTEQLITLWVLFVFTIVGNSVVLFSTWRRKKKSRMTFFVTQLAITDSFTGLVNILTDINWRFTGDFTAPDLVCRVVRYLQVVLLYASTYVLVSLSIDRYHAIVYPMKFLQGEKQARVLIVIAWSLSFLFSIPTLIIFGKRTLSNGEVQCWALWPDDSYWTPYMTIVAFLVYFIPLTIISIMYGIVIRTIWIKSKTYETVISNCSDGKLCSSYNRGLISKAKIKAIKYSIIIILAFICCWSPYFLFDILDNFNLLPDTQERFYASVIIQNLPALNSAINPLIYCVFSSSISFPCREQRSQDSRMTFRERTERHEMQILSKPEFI
Put plainly: Displacement of [125I]Tyr10-NPS from human neuropeptide S receptor expressed in CHO cells after 1.5 hrs by liquid scintillation counting. Format: cell-based. The gist of the method: (§2)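 Whole CHO cells stably expressing human NPSR at 90–95% confluency in 24-well plates. Cells were incubated with 0.15 nM [125I]Y10-NPS plus increasing compound or unlabeled NPS in DMEM/0.1% BSA, 20°C, 1.5 hr. Nonspecific binding was defined with 1 µM unlabeled human NPS. Cells were washed, lysed in 1 N NaOH and counted by liquid scintillation. IC50 from one experiment in duplicate.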

Data set [8] deals with T1, Neuropeptide S receptor. Put plainly: Antagonist activity at neuropeptide S receptor (unknown origin) expressed in CHO cells assessed as inhibition of NPS-induced ERK activation after 20 mins by HTRF assay. It counts as cell-based. For orientation: TR-FRET usually uses a lanthanide donor and a delayed reading to cut background.
Data set [9] addresses T1, Neuropeptide S receptor. Kind of data set: Antagonist activity at neuropeptide S receptor (unknown origin) expressed in CHO cells assessed as inhibition of NPS-induced calcium mobilization after 10 mins by fluorescence assay. It counts as functional, cell-based. The following applies: read-out: IC50. In outline: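 CHO-NPSR cells, 2000/well in 1536-well plates, incubated overnight, then loaded with no-wash calcium dye for 1 h at 37°C. Compound in DMSO was added for 10 min. Baseline fluorescence was recorded 6 s at 1 Hz, then EC80 NPS in stimulation buffer was added and recording continued 4 min at 1 Hz on a kinetic reader. IC50 is the mean with SD of two independent experiments in duplicate.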
A general note: Calcium flux is commonly read through the fluorescence of an indicator in the cells.

The target of data set [10] is T1, Neuropeptide S receptor. Put plainly: Antagonist activity at neuropeptide S receptor (unknown origin) expressed in CHO cells assessed as cAMP level after 30 mins by […] assay. The following applies: read-out: IC50. It counts as functional, cell-based. In outline:
(§3)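 CHO cells stably expressing NPSR, 1800 cells/well in 1536-well format, seeded overnight at 37°C in medium without Geneticin. Stimulation buffer (PBS, 0.1% BSA, 0.05% Tween-20, 500µM Ro 20-1724, EC80 NPS) was added for 30 min at 37°C. cAMP was read by HTRF (d2-cAMP/cryptate anti-cAMP in lysis buffer, 30 min). IC50 is the mean with SD of two independent experiments, each run in duplicate.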

Data set [11] in a line: Drug level in mouse brain after 15 mins. It counts as ADME, tissue-based. The conditions noted are these: read-out: Drug uptake.
Data set [12] can be described thus: Drug level in mouse brain after 2 hrs. Format: ADME, tissue-based. The following applies: read-out: Drug uptake.
In another data set the test system is Mus musculus. Put plainly: Inhibition of NPS-induced hyperlocomotion in mouse at 50 mg/kg, ip after 90 mins. Format: functional. The conditions noted are these: 1.5 h, route intraperitoneal.
For data set [13], the target named is T1, Neuropeptide S receptor. Kind of data set: Displacement of [125I]Tyr10-NPS from neuropeptide S receptor (unknown origin). The gist of the method:
as §2

The target in data set [14] is T1, Neuropeptide S receptor. Put plainly: Antagonist activity at neuropeptide S receptor (unknown origin) assessed as cAMP level by cell based assay. It counts as functional. In outline: as §3
In data set [15] the target is T1, Neuropeptide S receptor. Put plainly: Antagonist activity at neuropeptide S receptor (unknown origin) assessed as intracellular calcium level by cell based assay. Format: functional. In outline:
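CHO cells stably expressing NPSR were seeded at 2000 cells/well and incubated overnight at 37 °C, 5% CO2. They were loaded with no-wash calcium dye for 1 h, then preincubated with compound in DMSO for 10 min. Stimulation used NPS at EC80 in PBS/0.1% BSA/0.05% Tween-20 with 500 µM Ro 20-1724. Kinetic fluorescence was read at 1 Hz: 6 s baseline, then 4 min. IC50 is the mean ± SD of two independent experiments, each in duplicate.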

In general, IC50 refers to the concentration that gives 50% inhibition. As a reminder, the inhibition in vivo is the relative decrease from the control value, in per cent. Regarding `O=C(NCc1ccc(F)cc1)N1CCN2C(=O)OC(c3ccccc3)(c3ccccc3)C2C1` (stereo unspecified), the remaining at 1 h in data set [1] is 101%; in data set [4], 2%. Moreover, the remaining at 0.5 h is 96% in [2] and 9% in [5]. The remaining at 0.25 h in data set [3] came out at 105%; in data set [6], 29%. In addition, the IC50 on Neuropeptide S receptor [7] was 25 nM; at Neuropeptide S receptor [8], 14 nM; at Neuropeptide S receptor [9], 420 nM; on Neuropeptide S receptor [10] it was 5.3 nM; on Neuropeptide S receptor [13], 48 nM; at Neuropeptide S receptor [14], 420 nM. The IC50 at Neuropeptide S receptor [15] is 28 nM. Besides, the concentration at 0.25 h in [11] was 6 µM. In addition, in [12], the concentration at 2 h was 2 µM. Moreover, at 50 mg/kg the inhibition in vivo in the data set on Mus musculus was 50%.
